Columns and labels:
E. fetida = details: cited from earlier work
Folsomia candida = experiment: Collembolan reproduction test; type: in vivo; details: F. candida; for Times more toxic to survival than its commercial formulation: pure compound vs formulation (LC50)
Procedure, shortened: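 LUFA 2.2 soil spiked with aqueous pure compound or commercial formulation to 50% WHC; nominal control and 0.04–10.0 mg a.s./kg dry soil. Ten 10–12-d-old synchronized juveniles per 30 g soil, 5 replicates, weekly yeast and water top-up. Held 28 d at 20 ± 2 °C, 75% RH. Animals counted by flotation and image analysis. Log-logistic LC50/EC50 fitted on nominal concentrations.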

Eisenia andrei = experiment: Earthworm reproduction test; type: in vivo
Procedure, shortened: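 Clitellate 2-mo synchronized worms acclimatized 24 h in clean soil, washed and weighed. Ten per ~600 g spiked LUFA 2.2 soil (nominal 0.04–10.0 mg a.s./kg dry soil, pure or formulation), 4 replicates, horse manure as food, 20 ± 2 °C, 75% RH. Survival and weight change read on day 28. Juveniles extracted on day 56 in a 60 °C water bath. Log-logistic LC50/EC50 fitted on nominal concentrations.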

[1] = octanol/water partition coefficient at pH 7, 20 °C; ref University of Hertfordshire 2018; cited from earlier work
earthworm = details: survival; ref National Registration Authority for Agricultural and Veterinary Chemicals (2001); cited from earlier work
[2] = type: physicochemical; details: E. andrei test soil, nominal 10 thiamethoxam, t=56 days
Procedure, shortened: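 Soil (5 g) sampled from replicate jar 4 on days 0, 28 and/or 56 and stored at –20 °C. Extracted by QuEChERS and analysed by reverse-phase LC–MS/MS at an external lab; detection limit 0.01 mg a.s./kg dry soil. Soils were also screened for the parent's conversion product. DT50 derived as ln(2)/k from first-order decay without lag.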

Structure (SMILES): C/C(=N\C#N)N(C)Cc1ccc(Cl)nc1 [Acetamiprid, acetamiprid]
- EC50s (E. fetida; ref Wang et al. (2012), Ge et al. (2018), Wang et al. (2015)): approximately 0.30 mg a.s/kg dry soil
- Times more toxic to survival than its commercial formulation (Folsomia candida): 3
- Times more toxic to survival than its commercial formulation (Folsomia candida; listed as acetamiprid): 4
- Times more toxic to the survival of the earthworms compared with thiacloprid (Eisenia andrei; E. andrei, LC50 comparison): 10
- Log K OW [1]: 0.8

Structure (SMILES): N#C/N=C1\SCCN1Cc1ccc(Cl)nc1 [Thiacloprid, thiacloprid]
- LC50 (E. fetida; ref Feng et al. (2015)): 8.43 mg/kg
- Times more toxic to reproduction than to survival (Folsomia candida): approximately 3

Structure (SMILES): CN1COCN(Cc2cnc(Cl)s2)/C1=N\[N+](=O)[O-] [Thiamethoxam, thiamethoxam]
- LC50, acute toxicity tests (14 d) (earthworm): > 1000 mg a.s./kg dry soil
- Toxicity to E. andrei at the concentrations tested (in words) (Eisenia andrei; highest concentration tested 10 mg a.s./kg dry soil, survival and reproduction): no toxicity
- Log K OW [1]: –0.13
- Concentration of clothianidin measured (conversion product of thiamethoxam) [2]: 0.09 mg a.s./kg dry soil

Structure (SMILES): O=[N+]([O-])NC1=NCCN1Cc1ccc(Cl)nc1 [Imidacloprid, imidacloprid]
- Times more toxic to reproduction than its commercial formulation (Folsomia candida; pure compound vs formulation (EC50)): 4

Structure (SMILES): CN/C(=N\[N+](=O)[O-])NCc1cnc(Cl)s1 [Clothianidin, clothianidin]
- Times more toxic than thiacloprid (Folsomia candida; LC50 comparison): approximately 100
- Log K OW [1]: 0.95

— paper PMC7064934 (Environmental Toxicology and Chemistry, 2019)
